Measured values from ChEMBL document CHEMBL4190292, “Electrophilic Triterpenoid Enones: A Comparative Thiol-Trapping and Bioactivity Study” (J Nat Prod, 2017).
pIC50: −log10 of the molar value.

Assays:
Type in all cases: cell-based
[1] = Inhibition of TNF-alpha stimulated NF-kappaB (unknown origin) expressed in mouse NIH/3T3 cells after 6 hrs by luciferase reporter gene assay; conditions: NIH3T3, 6 h
Summary of the method: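 NIH-3T3-KBF-Luc mouse fibroblasts given TNFα (20 ng/mL) with or without compounds for 6 h. Cells washed, lysed in Tris-phosphate pH 7.8 buffer, and luciferase read on the supernatant. Inhibition expressed as percent of TNFα-induced NF-κB activity (100%). Mean of at least five independent experiments.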

[2] = biological target: T1, Nuclear factor erythroid 2-related factor 2 (Homo sapiens) (UniProt Q16236); test: Activation of Nrf2 (unknown origin) expressed in human HaCaT-ARE-luc cells after 6 hrs by luciferase reporter gene assay relative to control tertbutylhydroquinone
T1 sequence (whole entry): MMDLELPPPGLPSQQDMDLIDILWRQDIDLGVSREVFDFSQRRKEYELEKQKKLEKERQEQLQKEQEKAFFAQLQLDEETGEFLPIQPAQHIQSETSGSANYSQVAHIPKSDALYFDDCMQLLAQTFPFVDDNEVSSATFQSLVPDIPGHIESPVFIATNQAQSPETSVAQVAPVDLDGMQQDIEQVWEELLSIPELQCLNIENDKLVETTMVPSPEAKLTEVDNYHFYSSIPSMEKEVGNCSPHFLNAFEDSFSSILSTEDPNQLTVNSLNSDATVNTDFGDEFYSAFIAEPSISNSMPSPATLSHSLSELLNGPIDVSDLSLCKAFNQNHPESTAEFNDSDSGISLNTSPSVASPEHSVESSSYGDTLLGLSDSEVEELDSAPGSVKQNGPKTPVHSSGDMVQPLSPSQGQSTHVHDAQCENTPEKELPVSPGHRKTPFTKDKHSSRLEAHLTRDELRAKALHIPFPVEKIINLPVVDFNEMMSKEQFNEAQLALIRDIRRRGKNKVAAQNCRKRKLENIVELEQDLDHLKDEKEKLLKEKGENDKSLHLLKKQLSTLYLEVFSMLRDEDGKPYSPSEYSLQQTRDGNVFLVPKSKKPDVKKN

[3] = biological target: T2, Nuclear factor erythroid 2-related factor 2 (Homo sapiens, UniProt Q16236); test: Activation of Nrf2 (unknown origin) expressed in human HaCaT-ARE-luc cells after 6 hrs by luciferase reporter gene assay
T2 sequence (Q16236 whole entry): T1 sequence (whole entry)
Summary of the method: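 HaCaT-ARE-Luc keratinocytes in DMEM with 10% FBS, 37 °C, 5% CO2, exposed to compounds for 6 h. Cells then washed with PBS and lysed (Tris-phosphate pH 7.8, MgCl2, DTT, Triton X-100, glycerol, 15 min RT). Luciferase RLU read on the supernatant and EC50 derived. Mean of at least five independent experiments.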

[4] = biological target: Signal transducer and activator of transcription 3 (Homo sapiens, UniProt P40763); test: Inhibition of IFN-gamma stimulated STAT3 (unknown origin) expressed in human HeLa cells after 6 hrs by luciferase reporter gene assay
Chain of Signal transducer and activator of transcription 3 (P40763 whole entry): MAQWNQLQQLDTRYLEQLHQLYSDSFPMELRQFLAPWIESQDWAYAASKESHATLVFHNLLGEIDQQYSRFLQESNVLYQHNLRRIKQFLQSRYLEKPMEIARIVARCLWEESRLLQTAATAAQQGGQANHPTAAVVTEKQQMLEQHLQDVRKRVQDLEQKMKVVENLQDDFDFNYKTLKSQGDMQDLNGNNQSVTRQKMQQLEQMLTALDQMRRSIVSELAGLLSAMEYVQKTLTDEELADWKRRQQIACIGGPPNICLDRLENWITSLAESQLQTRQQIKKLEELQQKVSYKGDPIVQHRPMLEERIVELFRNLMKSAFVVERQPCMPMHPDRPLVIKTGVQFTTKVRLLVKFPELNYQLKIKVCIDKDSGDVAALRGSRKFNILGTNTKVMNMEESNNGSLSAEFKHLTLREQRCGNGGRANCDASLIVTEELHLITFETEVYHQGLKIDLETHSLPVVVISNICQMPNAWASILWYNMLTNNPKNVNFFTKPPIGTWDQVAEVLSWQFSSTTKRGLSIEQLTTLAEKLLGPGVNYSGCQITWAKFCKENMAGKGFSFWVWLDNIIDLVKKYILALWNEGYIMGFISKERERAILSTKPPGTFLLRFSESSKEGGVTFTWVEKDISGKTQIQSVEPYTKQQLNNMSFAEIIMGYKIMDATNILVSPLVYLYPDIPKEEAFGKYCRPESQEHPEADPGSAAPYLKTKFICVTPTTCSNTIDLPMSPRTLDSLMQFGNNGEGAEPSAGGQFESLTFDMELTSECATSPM
Summary of the method: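 HeLa-STAT3-Luc cells stimulated with γIFN (20 IU/mL) with or without compounds for 6 h. PBS-washed cells lysed 15 min at room temperature and luciferase RLU measured. Values expressed as percent inhibition of IFN-γ-induced activity (taken as 100%). Mean of at least five independent experiments.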

HaCaT = test: Cytotoxicity against human HaCaT cells harboring pARE-Luc assessed as reduction in cell viability at >5 to 10 uM
HeLa = test: Cytotoxicity against human HeLa cells harboring pSTAT3-Luc assessed as reduction in cell viability at >5 to 10 uM

pIC50 [1] | Compound | other results
< 4.30 | CC1(C)CC[C@]2(C(=O)O)CC[C@]3(C)C(=CC[C@@H]4[C@@]5(C)CC[C@H](O)C(C)(C)[C@@H]5CC[C@]43C)[C@@H]2C1 [OLEANOLIC_ACID] | 
< 4.60 | COC(=O)[C@]12CCC(C)(C)C[C@H]1C1=CC[C@@H]3[C@@]4(C)C=C(I)C(=O)C(C)(C)[C@@H]4CC[C@@]3(C)[C@]1(C)CC2 | 
4.82 | COC(=O)[C@]12CCC(C)(C)C[C@H]1C1=CC[C@@H]3[C@@]4(C)C=C(C#N)C(=O)C(C)(C)[C@@H]4CC[C@@]3(C)[C@]1(C)CC2 | Ratio [2]: 1.69
< 4.60 | COC(=O)[C@]12CCC(C)(C)C[C@H]1C1=CC[C@@H]3[C@@]4(C)C=C(Br)C(=O)C(C)(C)[C@@H]4CC[C@@]3(C)[C@]1(C)CC2 | 
< 4.60 | COC(=O)[C@]12CCC(C)(C)C[C@H]1C1=CC[C@@H]3[C@@]4(C)C=C(c5ccc(C#N)cc5)C(=O)C(C)(C)[C@@H]4CC[C@@]3(C)[C@]1(C)CC2 | 
5.11 | COC(=O)[C@]12CCC(C)(C)C[C@H]1C1=CC[C@@H]3[C@@]4(C)C=C(C=O)C(=O)C(C)(C)[C@@H]4CC[C@@]3(C)[C@]1(C)CC2 | EC50 [3]: Nd(Toxic); IC50 [4]: Nd(Toxic); Activity (HaCaT): Toxic; Activity (HeLa): Toxic
< 4.60 | COC(=O)[C@]12CCC(C)(C)C[C@H]1C1=CC[C@@H]3[C@@]4(C)C=C(C(=O)O)C(=O)C(C)(C)[C@@H]4CC[C@@]3(C)[C@]1(C)CC2 | Ratio [2]: 0.41
< 4.60 | CCOC(=O)/C=C/C1=C[C@]2(C)[C@H]3CC=C4[C@@H]5CC(C)(C)CC[C@]5(C(=O)OC)CC[C@@]4(C)[C@]3(C)CC[C@H]2C(C)(C)C1=O | 
< 4.60 | COC(=O)[C@]12CCC(C)(C)C[C@H]1C1=CC[C@@H]3[C@@]4(C)CCC(=O)C(C)(C)[C@@H]4CC[C@@]3(C)[C@]1(C)CC2 | 
< 4.60 | COC(=O)[C@]12CCC(C)(C)C[C@H]1C1=CC[C@@H]3[C@@]4(C)C=C(c5ccccc5)C(=O)C(C)(C)[C@@H]4CC[C@@]3(C)[C@]1(C)CC2 | 
< 4.60 | COC(=O)[C@]12CCC(C)(C)C[C@H]1C1=CC[C@@H]3[C@@]4(C)C=CC(=O)C(C)(C)[C@@H]4CC[C@@]3(C)[C@]1(C)CC2 | 

The next lines start with the molecule.

Compound | pIC50 [1] | other results
COC(=O)[C@]12CCC(C)(C)C[C@H]1C1=CC[C@@H]3[C@@]4(C)C=C(c5ccc(OC)cc5)C(=O)C(C)(C)[C@@H]4CC[C@@]3(C)[C@]1(C)CC2 | < 4.60 | 
COC(=O)[C@]12CCC(C)(C)C[C@H]1C1=CC[C@@H]3[C@@]4(C)C=C(C#Cc5ccccc5)C(=O)C(C)(C)[C@@H]4CC[C@@]3(C)[C@]1(C)CC2 | < 4.60 | 
COC(=O)[C@]12CCC(C)(C)C[C@H]1[C@H]1C(=O)C=C3[C@@]4(C)C=C(C#N)C(=O)C(C)(C)[C@@H]4CC[C@@]3(C)[C@]1(C)CC2 [BARDOXOLONE METHYL] | 5.62 to 5.92 | Ratio [2]: 40.9
COC(=O)[C@]12CCC(C)(C)C[C@H]1C1=CC[C@@H]3[C@@]4(C)CC(C=O)=C(O)C(C)(C)[C@@H]4CC[C@@]3(C)[C@]1(C)CC2 | < 4.60 | 
COC(=O)[C@]12CCC(C)(C)C[C@H]1C1=CC[C@@H]3[C@@]4(C)C=C(OC(C)=O)C(=O)C(C)(C)[C@@H]4CC[C@@]3(C)[C@]1(C)CC2 | < 4.60 | 
COC(=O)[C@]12CCC(C)(C)C[C@H]1C1=CC[C@@H]3[C@@]4(C)CC(C#N)=C(O)C(C)(C)[C@@H]4CC[C@@]3(C)[C@]1(C)CC2 | < 4.60 | 
COC(=O)[C@]12CCC(C)(C)C[C@H]1C1=CC[C@@H]3[C@@]4(C)Cc5cnoc5C(C)(C)[C@@H]4CC[C@@]3(C)[C@]1(C)CC2 | < 4.60 | 
COC(=O)C1=C[C@]2(C)[C@H]3CC=C4[C@@H]5CC(C)(C)CC[C@]5(C(=O)OC)CC[C@@]4(C)[C@]3(C)CC[C@H]2C(C)(C)C1=O | < 4.60 | 
